Here are results for two compounds from ChEMBL document CHEMBL3621200, “Toward the discovery of dual HCMV-VZV inhibitors: Synthesis, structure activity relationship analysis, and cytotoxicity studies of long chained 2-uracil-3-yl-N-(4-phenoxyphenyl)acetamides” (Bioorg Med Chem, 2015).

Structures are written as SMILES. Activity calls are given as the source filed them. The rule behind the calls is not given here. Some results are limits rather than exact numbers.

The first data set has as its system Feline coronavirus. The data set can be described thus: Antiviral activity against Feline coronavirus. The data set is classed as functional, organism-based.
Details: not given
Regarding `O=C(Cn1c(=O)ccn(CCCCOCc2ccc(Br)cc2)c1=O)Nc1ccc(Oc2ccccc2)cc1`, the inhibition entry was “inactive”.

With `N#Cc1ccc(OCCCCCn2ccc(=O)n(CC(=O)Nc3ccc(Oc4ccccc4)cc3)c2=O)cc1`, the inhibition entry is “inactive”.

The test system of another data set is Coxsackievirus B4. The experiment in a line: Antiviral activity against Human coxsackievirus B4. The data set is classed as functional, organism-based.
Details: not given
For the compound `O=C(Cn1c(=O)ccn(CCCCOCc2ccc(Br)cc2)c1=O)Nc1ccc(Oc2ccccc2)cc1`, the inhibition entry is “inactive”.

`N#Cc1ccc(OCCCCCn2ccc(=O)n(CC(=O)Nc3ccc(Oc4ccccc4)cc3)c2=O)cc1`: the inhibition result was “inactive”.

System in the next data set: not listed separately
The data set can be described thus: Cytotoxicity against human cytomegalovirus infected HEL cells assessed as alteration of cell morphology incubated for 3 days by microscopy. The data set is classed as cell-based. The following applies: HEL cells infected with human cytomegalovirus. Summed up: (§1)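 Cytotoxicity was given as the minimum cytotoxic concentration (MCC): the compound concentration causing a microscopically detectable change in HEL cell morphology.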
`O=C(Cn1c(=O)ccn(CCCCOCc2ccc(Br)cc2)c1=O)Nc1ccc(Oc2ccccc2)cc1`: the MCC at 72 h is not below 4 µM.

As to `N#Cc1ccc(OCCCCCn2ccc(=O)n(CC(=O)Nc3ccc(Oc4ccccc4)cc3)c2=O)cc1`, the MCC at 72 h was not below 4 µM.

The test system of another data set is Human alphaherpesvirus 2. The experiment in a line: Antiviral activity against HSV2 Lyons. Type of data set: functional, organism-based.
Details: not given
Summed up: (§2)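 Confluent cell monolayers in 96-well plates were inoculated with 100 CCID50 of virus together with varying compound concentrations. Cytopathicity was scored once it reached completion in untreated infected controls.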
Regarding `O=C(Cn1c(=O)ccn(CCCCOCc2ccc(Br)cc2)c1=O)Nc1ccc(Oc2ccccc2)cc1`, the inhibition entry is “inactive”.

In the case of `N#Cc1ccc(OCCCCCn2ccc(=O)n(CC(=O)Nc3ccc(Oc4ccccc4)cc3)c2=O)cc1`, the inhibition entry is “inactive”.

The next data set relates to Influenza B virus. The experiment in a line: Antiviral activity against Influenza B virus. The data set is classed as functional, organism-based.
Details: not given
In short, it runs like this: (§3)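 Confluent cell monolayers (HEL, Vero, HeLa or MDCK) in 96-well plates were infected with 100 CCID50 of virus in the presence of varying compound concentrations. Cytopathicity was scored once it reached completion in untreated infected controls.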
Regarding `O=C(Cn1c(=O)ccn(CCCCOCc2ccc(Br)cc2)c1=O)Nc1ccc(Oc2ccccc2)cc1`, the inhibition entry was “inactive”.

As for `N#Cc1ccc(OCCCCCn2ccc(=O)n(CC(=O)Nc3ccc(Oc4ccccc4)cc3)c2=O)cc1`, the inhibition result was “inactive”.

A further data set relates to Influenza A virus H3N2. The data set can be described thus: Antiviral activity against Influenza A virus H3N2. Type of data set: functional, organism-based.
Details: not given
In short, it runs like this:
as §3
`O=C(Cn1c(=O)ccn(CCCCOCc2ccc(Br)cc2)c1=O)Nc1ccc(Oc2ccccc2)cc1`: the inhibition entry was “inactive”.

With `N#Cc1ccc(OCCCCCn2ccc(=O)n(CC(=O)Nc3ccc(Oc4ccccc4)cc3)c2=O)cc1`, the inhibition entry was “inactive”.

The next data set has as its system Human immunodeficiency virus 1. The data set can be described thus: Antiviral activity against HIV1 3B infected in human CEM cells assessed as reduction in virus- induced cytopathicity incubated for 4 to 5 days by microscopy based virus syncytium formation assay. Type of data set: functional, organism-based. The following applies: CCRF-CEM. In short, it runs like this: (§4)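 CEM cells at ~3 × 10^5 cells/mL, infected with 100 CCID50 of HIV per mL in the presence of compound dilutions. Incubated 4–5 days at 37 °C in humidified CO2. Syncytium (giant cell) formation scored by microscopy.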
Background: Damage to the host cells serves as the signal in cytopathic effect assays.
As for `O=C(Cn1c(=O)ccn(CCCCOCc2ccc(Br)cc2)c1=O)Nc1ccc(Oc2ccccc2)cc1`, the inhibition entry was “inactive”.

`N#Cc1ccc(OCCCCCn2ccc(=O)n(CC(=O)Nc3ccc(Oc4ccccc4)cc3)c2=O)cc1`: the inhibition entry was “inactive”.

A further data set deals with Punta Toro virus. The data set can be described thus: Antiviral activity against Punta Toro virus. Type of data set: functional, organism-based.
Details: not given
Regarding `O=C(Cn1c(=O)ccn(CCCCOCc2ccc(Br)cc2)c1=O)Nc1ccc(Oc2ccccc2)cc1`, the inhibition result is “inactive”.

As for `N#Cc1ccc(OCCCCCn2ccc(=O)n(CC(=O)Nc3ccc(Oc4ccccc4)cc3)c2=O)cc1`, the inhibition entry was “inactive”.

The next data set concerns Human immunodeficiency virus 2. The data set can be described thus: Antiviral activity against HIV2 ROD infected in human CEM cells assessed as reduction in virus- induced cytopathicity incubated for 4 to 5 days by microscopy based virus syncytium formation assay. Type of data set: functional, organism-based. To be noted: ISOLATE ROD, CCRF-CEM. Summed up:
as §4
Regarding `O=C(Cn1c(=O)ccn(CCCCOCc2ccc(Br)cc2)c1=O)Nc1ccc(Oc2ccccc2)cc1`, the inhibition result is “inactive”.

Turning to `N#Cc1ccc(OCCCCCn2ccc(=O)n(CC(=O)Nc3ccc(Oc4ccccc4)cc3)c2=O)cc1`, the inhibition result is “inactive”.

The test system of another data set is Human respirovirus 3. The data set can be described thus: Antiviral activity against Parainfluenza 3 virus. Type of data set: functional, organism-based.
Details: not given
On to `O=C(Cn1c(=O)ccn(CCCCOCc2ccc(Br)cc2)c1=O)Nc1ccc(Oc2ccccc2)cc1`, for which the inhibition entry was “inactive”.

As to `N#Cc1ccc(OCCCCCn2ccc(=O)n(CC(=O)Nc3ccc(Oc4ccccc4)cc3)c2=O)cc1`, the inhibition result was “inactive”.

The test system of another data set is Influenza A virus. The experiment in a line: Antiviral activity against Influenza A virus H1N1. Type of data set: functional, organism-based.
Details: not given
In short, it runs like this: as §3
For `O=C(Cn1c(=O)ccn(CCCCOCc2ccc(Br)cc2)c1=O)Nc1ccc(Oc2ccccc2)cc1`, the inhibition result was “inactive”.

Consider `N#Cc1ccc(OCCCCCn2ccc(=O)n(CC(=O)Nc3ccc(Oc4ccccc4)cc3)c2=O)cc1`, for which the inhibition entry is “inactive”.

System in another data set: not listed separately
The experiment in a line: Cytotoxicity against Varicella zoster virus infected HEL cells assessed as alteration of cell morphology incubated for 3 days by microscopy. The data set is classed as cell-based. The following applies: human, HEL cells infected with Varicella zoster virus. Summed up: as §1
On to `O=C(Cn1c(=O)ccn(CCCCOCc2ccc(Br)cc2)c1=O)Nc1ccc(Oc2ccccc2)cc1`, for which the MCC at 72 h is more than 100 µM.

`N#Cc1ccc(OCCCCCn2ccc(=O)n(CC(=O)Nc3ccc(Oc4ccccc4)cc3)c2=O)cc1`: the MCC at 72 h is more than 100 µM.

In the next data set the test system is Human alphaherpesvirus 1. The data set can be described thus: Antiviral activity against HSV1 KOS.
Details: not given
The data set is classed as functional, organism-based. Summed up:
as §2
With `O=C(Cn1c(=O)ccn(CCCCOCc2ccc(Br)cc2)c1=O)Nc1ccc(Oc2ccccc2)cc1`, the inhibition result is “inactive”.

`N#Cc1ccc(OCCCCCn2ccc(=O)n(CC(=O)Nc3ccc(Oc4ccccc4)cc3)c2=O)cc1`: the inhibition entry is “inactive”.

In another data set the test system is Human betaherpesvirus 5. The data set can be described thus: Antiviral activity against human cytomegalovirus AD169 infected in HEL cells assessed as reduction in viral plaque formation. The data set is classed as functional, organism-based. To be noted: Human betaherpesvirus 5, AD169, HEL. Summed up: (§5)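 Confluent HEL fibroblasts were infected with 100 PFU of HCMV in the presence of varying compound concentrations. Plaques were counted once plaque formation was complete in untreated infected controls.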
Turning to `O=C(Cn1c(=O)ccn(CCCCOCc2ccc(Br)cc2)c1=O)Nc1ccc(Oc2ccccc2)cc1`, the EC50 (usually the concentration that produces a half-maximal response) is 1800 nM.

As for `N#Cc1ccc(OCCCCCn2ccc(=O)n(CC(=O)Nc3ccc(Oc4ccccc4)cc3)c2=O)cc1`, the EC50 worked out at 530 nM.

A further data set concerns Human herpesvirus 2 strain G. The experiment in a line: Antiviral activity against HSV2 G Lyons. Type of data set: functional, organism-based.
Details: not given
On to `O=C(Cn1c(=O)ccn(CCCCOCc2ccc(Br)cc2)c1=O)Nc1ccc(Oc2ccccc2)cc1`, for which the inhibition entry was “inactive”.

As for `N#Cc1ccc(OCCCCCn2ccc(=O)n(CC(=O)Nc3ccc(Oc4ccccc4)cc3)c2=O)cc1`, the inhibition entry was “inactive”.

Another data set concerns HEL. The experiment in a line: Cytotoxicity against human cytomegalovirus infected HEL cells assessed as cell growth inhibition incubated for 3 days by coulter counter method. Type of data set: cell-based. To be noted: 72 h. In short, it runs like this: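 HEL cells were seeded at 5 × 10^3 cells/well and left to adhere and proliferate for 24 h, then compound-containing medium was added. After 3 days at 37 °C, cells were counted with a Coulter counter.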
`O=C(Cn1c(=O)ccn(CCCCOCc2ccc(Br)cc2)c1=O)Nc1ccc(Oc2ccccc2)cc1`: the CC50 (in general, the concentration that lowers cell viability or growth by half) came to 4800 nM.

For the compound `N#Cc1ccc(OCCCCCn2ccc(=O)n(CC(=O)Nc3ccc(Oc4ccccc4)cc3)c2=O)cc1`, the CC50 worked out at 4900 nM.

Another data set concerns Mammalian orthoreovirus 1. The experiment in a line: Antiviral activity against Reovirus 1. Type of data set: functional.
Details: not given
As to `O=C(Cn1c(=O)ccn(CCCCOCc2ccc(Br)cc2)c1=O)Nc1ccc(Oc2ccccc2)cc1`, the inhibition result was “inactive”.

Take `N#Cc1ccc(OCCCCCn2ccc(=O)n(CC(=O)Nc3ccc(Oc4ccccc4)cc3)c2=O)cc1`: the inhibition entry was “inactive”.

A further data set relates to Vaccinia virus. The experiment in a line: Antiviral activity against Vaccinia virus Lederle. The data set is classed as functional, organism-based. The following applies: Orthopoxvirus vaccinia. In short, it runs like this:
as §3
With `O=C(Cn1c(=O)ccn(CCCCOCc2ccc(Br)cc2)c1=O)Nc1ccc(Oc2ccccc2)cc1`, the inhibition result was “inactive”.

`N#Cc1ccc(OCCCCCn2ccc(=O)n(CC(=O)Nc3ccc(Oc4ccccc4)cc3)c2=O)cc1`: the inhibition entry was “inactive”.

Another data set has as its system Human betaherpesvirus 5. The data set can be described thus: Antiviral activity against human cytomegalovirus Davis infected in HEL cells assessed as reduction in viral plaque formation. The data set is classed as functional, organism-based. To be noted: Human betaherpesvirus 5, Davis. Summed up:
as §5
For the compound `O=C(Cn1c(=O)ccn(CCCCOCc2ccc(Br)cc2)c1=O)Nc1ccc(Oc2ccccc2)cc1`, the EC50 is not below 1200 nM.

Take `N#Cc1ccc(OCCCCCn2ccc(=O)n(CC(=O)Nc3ccc(Oc4ccccc4)cc3)c2=O)cc1`: the EC50 was 440 nM.

The test system of the next data set is Vesicular stomatitis virus. The data set can be described thus: Antiviral activity against Vesicular stomatitis virus. The data set is classed as functional, organism-based.
Details: not given
Summed up: as §3
For the compound `O=C(Cn1c(=O)ccn(CCCCOCc2ccc(Br)cc2)c1=O)Nc1ccc(Oc2ccccc2)cc1`, the inhibition entry was “inactive”.

As to `N#Cc1ccc(OCCCCCn2ccc(=O)n(CC(=O)Nc3ccc(Oc4ccccc4)cc3)c2=O)cc1`, the inhibition entry is “inactive”.

The next data set relates to Sindbis virus. The data set can be described thus: Antiviral activity against Sindbis virus. Type of data set: functional, organism-based.
Details: not given
Regarding `O=C(Cn1c(=O)ccn(CCCCOCc2ccc(Br)cc2)c1=O)Nc1ccc(Oc2ccccc2)cc1`, the inhibition result was “inactive”.

Regarding `N#Cc1ccc(OCCCCCn2ccc(=O)n(CC(=O)Nc3ccc(Oc4ccccc4)cc3)c2=O)cc1`, the inhibition entry is “inactive”.
